The record followed here is ChEMBL document CHEMBL4270536, “Preparation, characterisation and biological evaluation of new N-phenyl amidobenzenesulfonates and N-phenyl ureidobenzenesulfonates inducing DNA double-strand breaks. Part 3. Modulation of ring A” (Eur J Med Chem, 2018).

Active and inactive are the calls of the source. No cut-off for these calls is given here.

Assay [1] has as its system M21. Briefly: Antiproliferative activity against human M21 cells after 48 hrs by SRB assay. Type of assay: functional, cell-based. The note with it: M21, 48 h. The method in brief:
(§1)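 Cells grown in DMEM with 5% FBS at 37 C; seeded per well at 2.5 x 10^3 (HT-1080), 4.0 x 10^3 (HT-29), 3.0 x 10^3 (M21) or 2.5 x 10^3 (MCF7). Drugs from 40 mM DMSO stock, serial dilutions, final 100 µM to 78 nM, DMSO <0.5%.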
(In general: Sulforhodamine B stains cellular protein and so reports cell mass.)

The test system of assay [2] is M21. Briefly: Cell cycle arrest in human M21 cells assessed as accumulation at S phase at 2 times IC50 after 24 hrs by DAPI staining based flow cytometry relative to control. Background: In flow cytometry, cells or beads pass a laser one at a time.
The subject of assay [3] is HT-1080. Briefly: Antiproliferative activity against human HT1080 cells after 48 hrs by SRB assay. The note with it: HT-1080, 48 h. Type of assay: functional, cell-based. The procedure, abridged: as §1
For assay [4], the system named is M21. Briefly: Cell cycle arrest in human M21 cells assessed as accumulation at sub-G1 phase at 2 times IC50 after 24 hrs by DAPI staining based flow cytometry relative to control.
Assay [5] has as its system M21. Briefly: Cell cycle arrest in human M21 cells assessed as accumulation at G0/G1 phase at 2 times IC50 after 24 hrs by DAPI staining based flow cytometry relative to control.
Assay [6] is described as follows: Alkylating activity at DNA (unknown origin) after 90 mins by colorimetric NBP assay relative to chlorambucil. The format is functional. The method in brief:
(§2)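 NBP alkylation kinetics (Bardos colorimetric method): 400 nmol drug in 1 mL ethanol mixed with 1 mL NBP (10% v/v in 95% ethanol), 1 mL 50 mM acetate buffer pH 4.3 and 1 mL ethanol, kept on ice, then heated at 80 C in shaking water bath; stopped on ice 5 min after 0, 30, 60, 90 min. Rate constant from linear regression of absorbance curve; chlorambucil as positive control.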

Assay [7] deals with MCF7. Briefly: Antiproliferative activity against human MCF7 cells after 48 hrs by SRB assay. Type of assay: functional, cell-based. The note with it: MCF7, 48 h. The method in brief: as §1
In assay [8] the test system is M21. Briefly: Cell cycle arrest in human M21 cells assessed as accumulation at G2/M phase at 2 times IC50 after 24 hrs by DAPI staining based flow cytometry relative to control.
The subject of assay [9] is HT-29. Briefly: Antiproliferative activity against human HT-29 cells after 48 hrs by SRB assay. The format is functional, cell-based. The note with it: HT-29, 48 h. The procedure, abridged: as §1
Assay [10] can be described thus: Alkylating activity at DNA (unknown origin) after 90 mins by colorimetric NBP assay. Type of assay: functional. The method in brief: as §2
The test system of assay [11] is M21. The assay is described as follows: Induction of DNA damage in human M21 cells assessed as increase in gammaH2Ax level at 5 times IC50 after 24 hrs by immunofluorescence based epifluorescence microscopy. The format is functional, cell-based. The method in brief: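 M21 cells (1 x 10^5) on fibronectin-coated (5 µg/mL, 1 h, 37 C) cover slides, 24 h attachment, then drug for 24 h; DMSO 0.25% in medium as control. Fixed with 3.7% formaldehyde, permeabilized with 0.1% saponin/3% BSA, mouse anti-H2AX pS139 (1:8000), DAPI nuclear stain; γH2AX foci imaged by epifluorescence microscopy.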

For assay [12], the system named is M21. Briefly: Cell cycle arrest in human M21 cells assessed as accumulation at G2/M phase at 2 times IC50 after 24 hrs by DAPI staining based flow cytometry relative to control. Type of assay: functional. The procedure, abridged:
(§3)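 Flow cytometry in M21 cells seeded in six-well plates, allowed 24 h, then exposed 24 h to drug (2- or 5-fold IC50); DMSO 0.5% control. Trypsinized, PBS-washed, fixed in ice-cold EtOH, stained with 2 mg/mL DAPI in PBS; sub-G1, G0/G1, S and G2/M fractions measured on LSR II cytometer.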

The test system of assay [13] is M21. Briefly: Cell cycle arrest in human M21 cells assessed as accumulation at sub-G1 phase at 2 times IC50 after 24 hrs by DAPI staining based flow cytometry relative to control. The format is functional. The method in brief: as §3
The subject of assay [14] is M21. The assay is described as follows: Induction of DNA damage in human M21 cells assessed as increase in gammaH2Ax level at 5 times IC50 after 24 hrs by immunofluorescence based epifluorescence microscopy.
In assay [15] the test system is M21. Briefly: Cell cycle arrest in human M21 cells assessed as accumulation at G0/G1 phase at 2 times IC50 after 24 hrs by DAPI staining based flow cytometry relative to control. Type of assay: functional. The method in brief: as §3
In assay [16] the test system is M21. The assay is described as follows: Cell cycle arrest in human M21 cells assessed as accumulation at S phase at 2 times IC50 after 24 hrs by DAPI staining based flow cytometry relative to control. Type of assay: functional. The method in brief: as §3

By IC50 is commonly meant the midpoint of a concentration-inhibition curve. Low values mean greater potency, high ones weaker potency. Regarding `CCCNC(=O)Nc1ccc(S(=O)(=O)Oc2ccccc2C(C)C)cc1`, the IC50 in assay [1] worked out at 5.1 µM; in assay [3] it was 0.68 µM; in assay [7], 2.7 µM; in assay [9], 6.3 µM. For the same compound, the Activity in assay [2] turned out to be 25.1%; in [4], 0.3%; in assay [5], 64.6%; in [8], 10%. The same compound gave a fold change (FC) in [6] of 200. The compound further yielded a K in assay [10] of 0.027 ×10⁻³ /s.

For the compound `CCNC(=O)Nc1ccc(S(=O)(=O)Oc2ccccc2C(C)C)cc1`, the IC50 was 4.7 µM in [1], 0.25 µM in assay [3], 10 µM in [7] and 1.1 µM in assay [9]. Further, the Activity was determined as 31.5% in [2], 0.8% in assay [4], 58.8% in assay [5] and 8.9% in assay [8]. The result in [11] was Active. This compound yielded a fold change (FC) in assay [6] of 14. This compound also had a K in assay [10] of 0.37 ×10⁻³ /s.

Take `CC(C)c1ccccc1OS(=O)(=O)c1ccc(NC(=O)C(C)(C)C)cc1`: the Activity in [12] is given as 16%; in assay [13], 0.4%; in [15], 36.7%; in assay [16], 46.9%. Besides, the IC50 worked out at 6.2 µM in assay [1], 11 µM in [3], 6.5 µM in assay [7] and 15 µM in assay [9]. This compound also yielded a fold change (FC) in assay [6] of 780. The result in assay [14] was Active. The compound further showed a K in assay [10] of 0.007 ×10⁻³ /s.

As for `CC(C)c1ccccc1OS(=O)(=O)c1ccc(NC(=O)NC2CCCC2)cc1`, the 50% inhibitory concentration (IC50) in [1] was 6.1 µM; in [3] it was 3.9 µM; in [7], 6.2 µM; in assay [9], 7.4 µM. The Activity in assay [2] was found to be 12.5%; in assay [4] it was 0.1%; in assay [5] it was 60.2%; in [8], 27.2%.

On to `CCCCCNC(=O)Nc1ccc(S(=O)(=O)Oc2ccccc2C(C)C)cc1`, for which the IC50 amounted to 4.6 µM in assay [1], 4.7 µM in assay [3], 4 µM in assay [7] and 4.9 µM in assay [9]. Further, the Activity is 12.2% in assay [2], 0.3% in [4], 60.6% in assay [5] and 26.9% in assay [8].

`CCC(=O)Nc1ccc(S(=O)(=O)Oc2ccccc2C(C)C)cc1`: the Activity came to 15.4% in assay [12], 0.6% in [13], 39.6% in [15] and 44.4% in [16]. In addition, the IC50 in [1] turned out to be 11 µM; in assay [3], 2.1 µM; in assay [7], 11 µM; in assay [9] it was 7.4 µM. Moreover, in [6], the fold change (FC) stood at 17. Besides, the result in [14] was Active. In [10], this compound showed a K of 0.31 ×10⁻³ /s.

Consider `CCC(=O)Nc1ccc(S(=O)(=O)Oc2ccccc2I)cc1`, for which the Activity in assay [12] amounted to 11.4%; in [13], 0.2%; in assay [15], 60.4%; in [16] it was 28%. In addition, the IC50 was found to be 11 µM in assay [1], 7.2 µM in assay [3], 8.1 µM in [7] and 11 µM in [9]. The compound also yielded a fold change (FC) in [6] of 11. The outcome in assay [14] was Active. This compound also returned a K in assay [10] of 0.49 ×10⁻³ /s.

Turning to `CCCC(=O)Nc1ccc(S(=O)(=O)Oc2ccccc2I)cc1`, the Activity worked out at 40.1% in assay [12], 0.1% in [13], 37% in assay [15] and 22.8% in [16]. The IC50 was 9 µM in assay [1], 2 µM in [3], 9.7 µM in [7] and 11 µM in assay [9]. Further, in [6], the fold change (FC) stood at 60. Also, the outcome in [14] was Active. In addition, the K in assay [10] worked out at 0.088 ×10⁻³ /s.

As to `CCCCCNC(=O)Nc1ccc(S(=O)(=O)Oc2ccccc2I)cc1`, the concentration for half-maximal inhibition (IC50) in assay [1] was determined as 5.9 µM; in assay [3] it was 6.9 µM; in assay [7] it was 5.4 µM; in assay [9], 6.6 µM. For the same compound, the Activity stood at 14.7% in [2], 0.1% in assay [4], 62.2% in assay [5] and 23% in assay [8].

As for `CCCC(=O)Nc1ccc(S(=O)(=O)Oc2ccccc2C(C)C)cc1`, the Activity in assay [12] amounted to 15.5%; in assay [13] it was 0.7%; in assay [15], 40%; in assay [16] it was 43.8%. Moreover, the IC50 in assay [1] is 6.1 µM; in assay [3], 0.95 µM; in [7], 6.6 µM; in assay [9], 4.9 µM. The same compound returned a fold change (FC) in assay [6] of 14. The outcome in assay [14] was Active. In [10], this compound had a K of 0.37 ×10⁻³ /s.

For `O=C(NCCCl)Nc1ccc(S(=O)(=O)Oc2ccccc2I)cc1`, the Activity in [2] stood at 30.9%; in assay [4], 0.1%; in assay [5], 56.8%; in [8], 12.2%. Moreover, the fold change (FC) in assay [6] was determined as 75. The same compound showed a K in [10] of 0.071 ×10⁻³ /s.

Take `O=C(NCC1CCCC1)Nc1ccc(S(=O)(=O)Oc2ccccc2I)cc1`: the IC50 in [1] turned out to be 7.6 µM; in assay [3], 6.1 µM; in [7], 6.6 µM; in assay [9], 7.6 µM. Also, the Activity worked out at 18.9% in assay [2], 0.1% in assay [4], 56.2% in assay [5] and 24.8% in assay [8].

For `CC(C)c1ccccc1OS(=O)(=O)c1ccc(NC(=O)CCCl)cc1`, the Activity is given as 30.6% in [12], 0.1% in assay [13], 33.7% in assay [15] and 35.6% in assay [16]. The half-inhibitory concentration (IC50) in [1] was determined as 14 µM; in assay [3] it was 6.5 µM; in [7], 9 µM; in [9], 16 µM. The compound further had a fold change (FC) in [6] of 220. The outcome in assay [14] was Active. In [10], this compound showed a K of 0.024 ×10⁻³ /s.

For `CC(C)c1ccccc1OS(=O)(=O)c1ccc(NC(=O)NCC2CCCC2)cc1`, the IC50 in assay [1] was determined as 6.6 µM; in assay [3], 6 µM; in assay [7], 7.1 µM; in assay [9], 6.8 µM. Also, the Activity in [2] worked out at 14.3%; in [4], 0.1%; in assay [5], 63.9%; in [8], 21.7%.

Consider `O=C(CCCl)Nc1ccc(S(=O)(=O)Oc2ccccc2I)cc1`, for which the Activity was determined as 37.4% in [12], 0.2% in assay [13], 27.5% in assay [15] and 34.9% in [16]. Moreover, the IC50 in assay [1] was 12 µM; in assay [3], 4.2 µM; in assay [7], 8.9 µM; in assay [9], 14 µM. Also, the fold change (FC) in [6] was determined as 84. Further, the outcome in assay [14] was Active. In assay [10], this compound gave a K of 0.063 ×10⁻³ /s.

In the case of `O=C(Nc1ccc(S(=O)(=O)Oc2ccccc2I)cc1)NC1CC1`, the IC50 was determined as 11 µM in [1], 1.3 µM in assay [3], 7.4 µM in [7] and 14 µM in assay [9]. In addition, the Activity in [2] was found to be 26.9%; in [4], 0.1%; in assay [5], 61.5%; in [8], 11.5%.
